# Test results from BindingDB's records for doi:10.1021/jm00130a016 (American Cyanamid, 1989).
# Molecular target: T1, Sterol O-acyltransferase 1 (Homo sapiens, UniProt P35610)
# T1 sequence (P35610 whole entry): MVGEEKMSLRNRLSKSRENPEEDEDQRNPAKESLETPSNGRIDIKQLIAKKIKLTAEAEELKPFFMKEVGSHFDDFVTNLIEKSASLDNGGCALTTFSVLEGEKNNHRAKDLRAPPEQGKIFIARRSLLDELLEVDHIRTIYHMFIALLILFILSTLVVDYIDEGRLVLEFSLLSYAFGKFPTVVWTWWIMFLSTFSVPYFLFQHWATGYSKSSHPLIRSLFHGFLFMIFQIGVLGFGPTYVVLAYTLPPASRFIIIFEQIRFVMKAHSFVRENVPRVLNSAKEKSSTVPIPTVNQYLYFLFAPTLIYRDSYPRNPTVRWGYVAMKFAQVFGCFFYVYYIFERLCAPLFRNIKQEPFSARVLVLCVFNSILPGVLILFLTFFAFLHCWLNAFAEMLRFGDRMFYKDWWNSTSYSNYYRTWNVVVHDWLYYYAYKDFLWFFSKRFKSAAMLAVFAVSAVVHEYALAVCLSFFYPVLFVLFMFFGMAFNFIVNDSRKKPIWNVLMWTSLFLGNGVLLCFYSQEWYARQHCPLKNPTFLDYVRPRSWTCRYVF
# Assay: In vitro inhibitory concentration against acyl coenzyme A:cholesterol acyltransferase derived from smooth muscle cells from thoracic aorta of monkeys
# Procedure, shortened: (§1)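 Aortic smooth-muscle cells from African green monkey thoracic aorta, grown 48 h in DMEM/10% FCS with LDL from hypercholesterolemic monkeys plus graded compound concentrations (methanol). Albumin-bound [14C]oleate then added for 2.5 h; cells trypsinized, Folch lipid extraction, [14C]cholesteryl esters isolated by TLC and counted by scintillation; IC50 derived.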
row,SMILES,IC50
1,CCCCN(Cc1ccccc1)C(=O)Nc1ccc(C)cc1C,1.83 µM
2,CC(C)(C)CCN(Cc1cccs1)C(=O)Nc1c(Cl)cc(Cl)cc1Cl,2.62 µM
3,CCCCN(CCCC)C(=O)Nc1ccc(C)c(Cl)c1,12.8 µM

# Other lines, results leading:
row,IC50,SMILES
1,39.9 µM,O=C(Nc1cccc(Cl)c1)N(Cc1ccccc1)Cc1ccccc1
2,24 µM,CCCCN(CCCC)C(=O)Nc1cccc(C)c1
3,17 µM,CC(C)(C)CCN(Cc1cccs1)C(=O)Nc1ccc(F)cc1F
4,6.3 µM,Cc1c(Cl)cccc1NC(=O)N(CCC(C)(C)C)Cc1cccs1
5,3.62 µM,CCCCN(Cc1ccccc1)C(=O)Nc1c(Cl)cc(Cl)cc1Cl

# Molecular target: T1, Sterol O-acyltransferase 1
# Assay: In vitro inhibitory concentration against ACAT derived from smooth muscle cells from thoracic aorta of monkeys
# Procedure, shortened: as §1
row,IC50,SMILES
1,1.08 µM,Cc1cc(C)c(NC(=O)N(Cc2ccccc2)Cc2ccccc2)cc1C
2,26.9 µM,CCCCN(C(=O)Nc1ccc(C)cc1C)c1ccccc1

# Molecular target: T2, Sterol O-acyltransferase 1 (Rattus norvegicus, UniProt O70536)
# T2 sequence (O70536 whole entry): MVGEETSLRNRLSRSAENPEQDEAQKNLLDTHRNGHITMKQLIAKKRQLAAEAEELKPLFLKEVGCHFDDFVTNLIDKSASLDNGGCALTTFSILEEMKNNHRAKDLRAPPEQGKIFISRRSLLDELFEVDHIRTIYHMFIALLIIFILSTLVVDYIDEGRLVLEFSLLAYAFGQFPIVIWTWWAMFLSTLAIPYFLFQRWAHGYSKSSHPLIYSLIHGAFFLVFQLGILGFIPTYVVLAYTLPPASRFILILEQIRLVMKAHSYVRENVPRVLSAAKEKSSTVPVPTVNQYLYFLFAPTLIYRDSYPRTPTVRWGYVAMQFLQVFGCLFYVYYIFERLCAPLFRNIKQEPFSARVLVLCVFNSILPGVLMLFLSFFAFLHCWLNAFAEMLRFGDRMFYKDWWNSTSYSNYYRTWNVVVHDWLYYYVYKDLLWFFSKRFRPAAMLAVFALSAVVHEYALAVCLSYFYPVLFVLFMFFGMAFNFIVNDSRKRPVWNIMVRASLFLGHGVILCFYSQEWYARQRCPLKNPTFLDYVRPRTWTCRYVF
# Assay: In vitro inhibitory concentration against […] derived from rat adrenals
row,IC50,SMILES
1,2.24 µM,CCCCCCCN(Cc1ccco1)C(=O)Nc1cc(C)c(C)cc1C

# Molecular target: T1, Sterol O-acyltransferase 1
# Assay: In vitro inhibitory concentration against […] derived from smooth muscle cells from thoracic aorta of monkeys
row,IC50,SMILES
1,0.14 µM,CCCCCCCN(Cc1ccco1)C(=O)Nc1cc(C)c(C)cc1C
